Results on 1 molecule are retold here after article PMC4600222 (Chemmedchem, 2015).

For series [1], the system named is CVB3 Nancy (L1092). Kind of series: CPE inhibition in HeLa cells, CVB3 Nancy. The class given is cell-based, coxsackievirus B3. The note with it: Enterovirus B, read-out: IC50, cytopathic effect of CVB3 Nancy. In general terms: Cytopathic effects are the visible damage that an infection or toxin causes in cultured cells.
The subject of series [2] is CVB3 97927 (I1092). Kind of series: CPE inhibition in HeLa cells, CVB3 97927. Type of series: cell-based, coxsackievirus B3. Particulars: Enterovirus B, read-out: IC50, cytopathic effect of CVB3 97927.
Series [3] relates to 46 RV serotypes and 14 EV strains. Kind of series: CPE inhibition assays in HeLa cells, panel of 60 RV and EV strains. Type of series: cell-based, rhinovirus, enterovirus.
Series [4] has as its system CVB3 Nancy wildtype. Kind of series: Plaque reduction assay in HeLa cells, CVB3 Nancy wildtype. The class given is cell-based, coxsackievirus B3. The note with it: Enterovirus B, read-out: IC50 plaque inhibition, CVB3 Nancy wildtype. Summed up:
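Plaque reduction assay in HeLa cells on wild-type CVB3 Nancy and on compound-resistant variants. The variants were isolated from wild-type pools under 1 μg mL−1 (2.7 μm) test compound, and their amino acid substitutions were identified by genetic characterization. IC50 is taken from plaque inhibition. Means and/or SD come from at least three assays.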
(In general: Plaque reduction counts the foci of infection that form in a cell layer.)

Series [5] concerns CVB3 Nancy. Kind of series: Mechanism of action, modified plaque reduction assay. The class given is cell-based, coxsackievirus B3. Particulars: 0.5 and 1 μM.
Series [6] in a line: Plasma stability. The class given is in vitro ADME.
A short description of series [7]: Metabolic stability. The class given is in vitro ADME.
The target of series [8] is K+ channel (hERG) (Homo sapiens, UniProt Q12809). Kind of series: QT prolongation K+ channel.
Sequence of K+ channel (hERG) (Q12809 whole entry, canonical isoform): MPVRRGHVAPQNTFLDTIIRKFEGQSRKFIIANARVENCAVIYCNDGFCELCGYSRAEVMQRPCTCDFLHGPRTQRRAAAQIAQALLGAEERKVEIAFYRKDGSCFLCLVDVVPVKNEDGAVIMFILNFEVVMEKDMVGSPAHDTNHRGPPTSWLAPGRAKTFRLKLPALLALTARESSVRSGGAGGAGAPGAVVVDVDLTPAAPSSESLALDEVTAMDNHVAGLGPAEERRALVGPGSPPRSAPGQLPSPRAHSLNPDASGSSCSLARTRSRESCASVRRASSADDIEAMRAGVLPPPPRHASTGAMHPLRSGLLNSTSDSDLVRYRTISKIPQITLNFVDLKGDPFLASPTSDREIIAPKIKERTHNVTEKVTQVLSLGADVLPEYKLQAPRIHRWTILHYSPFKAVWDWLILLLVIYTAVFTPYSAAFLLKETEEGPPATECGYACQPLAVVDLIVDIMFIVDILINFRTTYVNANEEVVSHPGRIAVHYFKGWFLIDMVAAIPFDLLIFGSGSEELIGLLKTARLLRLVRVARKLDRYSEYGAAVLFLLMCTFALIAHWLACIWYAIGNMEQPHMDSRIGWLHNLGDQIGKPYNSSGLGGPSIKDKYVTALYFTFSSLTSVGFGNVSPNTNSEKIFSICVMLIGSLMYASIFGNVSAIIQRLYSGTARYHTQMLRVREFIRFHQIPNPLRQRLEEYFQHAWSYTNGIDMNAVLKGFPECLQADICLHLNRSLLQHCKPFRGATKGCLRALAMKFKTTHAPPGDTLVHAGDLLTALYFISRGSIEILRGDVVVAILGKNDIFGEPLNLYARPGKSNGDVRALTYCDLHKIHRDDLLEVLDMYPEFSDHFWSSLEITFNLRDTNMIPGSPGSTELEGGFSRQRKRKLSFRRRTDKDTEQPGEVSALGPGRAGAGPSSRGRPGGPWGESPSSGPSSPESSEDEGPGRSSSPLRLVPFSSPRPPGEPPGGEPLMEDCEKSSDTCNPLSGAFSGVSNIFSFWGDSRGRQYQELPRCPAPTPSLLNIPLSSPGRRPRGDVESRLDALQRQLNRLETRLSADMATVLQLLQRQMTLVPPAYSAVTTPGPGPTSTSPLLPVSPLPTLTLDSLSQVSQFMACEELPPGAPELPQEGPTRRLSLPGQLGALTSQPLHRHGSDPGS
In series [9] the test system is CYP1A2, CYP2B6, and CYP3A4. Kind of series: Induction of cytochrome P450 isoforms. The class given is in vitro ADME.
Series [10] has as its system CYP1A, CYP2B6, CYP2C8, CYP2C9, CYP2C19, CYP2D6, and CYP3A. Kind of series: Inhibition of cytochrome P450 isoforms. The class given is in vitro ADME.
The nature of series [11]: Pharmacokinetics in mice after intragastric administration. Type of series: in vivo.
A short description of series [12]: Acute toxicity in mice. Type of series: in vivo. The note with it: no indications of adverse effects.
A short description of series [13]: Subacute. The class given is in vivo. Particulars: 12.5, 50 and 200 mg kg^−1, 30 days, male BALB/c mice; acute >3 g kg^−1.
Series [14] concerns CVB3 31-1-93. Kind of series: CVB3-induced chronic myocarditis in NMRI mice. Type of series: in vivo. The note with it: 100 mg kg^−1 orally twice daily for 7 days.

A value given as a limit tells only on which side of the number the result lay.

Turning to `Nc1nc(-c2ccccc2)nc2[nH]nc(Nc3ccc(C(F)(F)F)cc3)c12` [Compound 36, 3-(4-trifluoromethylphenyl)amino-6-phenylpyrazolo[3,4-d]pyrimidine-4-amine], the IC50 in [1] worked out at 160 nM. In addition, in series [2], the concentration for half-maximal inhibition (IC50) came out at 1050 nM. For the same molecule, in series [3] (Enterovirus, HeLa, read-out: IC50 values for high-level pleconaril-resistant viruses), the IC50 fell in the range of 40 to 640 nM. Further, the strains inhibited in [3] (of the 60 strains tested, CPE inhibition, HeLa cells) came to 52. In addition, the IC50 in series [4] was found to be 160 ± 30 nM. Also, in series [5] (1 h at 37 °C, then diluted 1:10^6), the “effect on virus infectivity, incubation with cell-free virus” value is given as “strong loss of virus infectivity”. Besides, the “effect on virus-induced plaque formation, pretreatment of cells” value in series [5] (cells pretreated prior to virus inoculation) is “no effect”. In series [6], the “Plasma stability (human), remaining (%)” value came to 100%. Moreover, in [7], the “Metabolic stability (human liver microsomes), remaining %” value stood at 100%. The “QT prolongation K+ channel (hERG)” value in series [8] was “low”. Besides, the “Induction of CYP1A2, CYP2B6, and CYP3A4” value in series [9] is recorded as “neither an inducer nor an inhibitor”. In addition, the “Inhibition of CYP1A, CYP2B6, CYP2C8, CYP2C9, CYP2C19, CYP2D6, and CYP3A” value in series [10] is listed as “neither an inducer nor an inhibitor”. This molecule also returned a Cl in series [11] (mice, 100 mg/kg intragastric) of 10.42 mL·h/kg. Also, in series [11] (mouse, plasma, po, 100 mg/kg), the AUC came to 9600 ng·h/mL, the AUC(0-t) was 6420 ng·h/mL, the MRT is 3.54 h and the Tmax turned out to be 3 h. Besides, in series [11] (mouse, plasma, po, 100 mg/kg), the half-life is 3.5 h and the k el was 5e-05 s⁻¹. Also, the Acute toxicity in series [12] is greater than 3 g/kg. Further, the “acute and chronic toxicological studies, overall finding” value in [13] is “no indications of adverse anatomical, behavioral or physiological effects”. The “antiviral effect, treatment started 3 h prior to or 1 and 3 days p. i.” value in series [14] is recorded as “strong antiviral effect”. Besides, in [14] (start 7 days p. i., results not shown), the “therapeutic effect, treatment started 7 days p. i.” value was “No therapeutic effect”.

Broadly, the IC50 is the concentration at which inhibition is half-maximal. The term AUC denotes the area under the concentration-time curve, a measure of exposure. A low value points to less exposure. Usually AUC(0-t) stands for exposure summed from dosing to a finite time, without extrapolation to infinity. Low values mean less exposure, high ones more exposure. Usually MRT stands for a mean duration of stay, worked out from the concentration-time curve. In general, Tmax refers to the time from dosing to the highest level. By half-life is commonly meant the time in which the quantity being followed falls by half. Higher therefore signals slow loss.
